Test results as given in ChEMBL document CHEMBL3232893, “Design of antiviral stapled peptides containing a biphenyl cross-linker” (Bioorg Med Chem Lett, 2014).
Bridge positions count the residues as written; N and C are the ends. Square brackets hold non-standard residues; d marks the D form. Peptide text beside a SMILES is read from it. R8 = C=CCCCCCC[C@@](C)(N)C(=O)O; S5 = C=CCCC[C@](C)(N)C(=O)O

What was measured:
[1] = test system: Human immunodeficiency virus 1; test: Antiviral activity against HIV-1 3B infected in human MT-2 cells assessed as reduction in p24 antigen level incubated for overnight measured on fourth day post infection by multi-cycle infection assay based sandwich ELISA; format: functional, organism-based; conditions: Human immunodeficiency virus 1, 3B, MT2
Outline: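 Multi-cycle infection in MT-2 cells; read-out is reduction of p24 levels. IC50 derived from dose-response.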

[2] = test system: Human immunodeficiency virus 1; test: Antiviral activity against HIV-1 NL4-3-HXB2 pseudovirus co-transfected with luciferase gene infected in human TZM-bl cells assessed as reduction of luciferase production after 3 days by single-cycle neutralization assay; format: functional, organism-based; conditions: Human immunodeficiency virus 1, NL4-3-HXB2, TZM-bl, 72 h
Outline: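 Single-cycle neutralization in TZM-bl cells; read-out is reduction of luciferase production. IC50 derived from dose-response.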

[3] = Cytotoxicity against human TZM-bl cells after 3 days by XTT assay; format: cell-based
[4] = Cytotoxicity against human MT2 cells after 4 days by XTT assay; format: cell-based
[5] = Drug uptake in human HEK293T cells assessed as increase in fluorescence at 5 uM after 2 hrs by confocal microscopy; format: ADME, cell-based; conditions: hek-293t
Outline: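 HEK293T cells were incubated with 5 μM FITC-labeled peptide at 37°C for 2 h. Intracellular fluorescence was imaged by confocal microscopy, with DIC images alongside.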

[6] = Binding affinity to HIV-1 capsid protein C-terminal domain M184A/W185A mutant at 15 uM by isothermal titration calorimetric analysis; parameters: species or system Human immunodeficiency virus 1
Outline: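 ITC: 350 μM CTD M184A/W185A mutant titrated in 10 μL aliquots into 15 μM peptide in the cell. The integrated binding isotherm was fitted to a single-site binding equation to give Kd.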

[7] = Binding affinity to HIV-1 C-terminal domain of capsid protein p24; parameters: species or system Human immunodeficiency virus 1

IC50 [1] [µM]	IC50 [2] [µM]	Drug uptake [5]	SMILES	CC50 at 72 h [3] [µM]	CC50 at 96 h [4] [µM]	Kd [6] [µM]	Kd [7] [µM]
4.1	1.4		CC[C@H](C)[C@H](NC(C)=O)C(=O)N[C@@H](CO)C(=O)N[C@@H](Cc1ccccc1)C(=O)N[C@@H]1CSCc2ccc(cc2)-c2ccc(cc2)CSC[C@@H](C(=O)N[C@@H](CCC(=O)O)C(=O)N[C@@H](CO)C(=O)NCC(=O)N[C@@H](CO)C(N)=O)NC(=O)[C@H](Cc2ccc(O)cc2)NC(=O)[C@H](Cc2ccc(O)cc2)NC(=O)[C@H](CC(=O)O)NC(=O)[C@H](C)NC(=O)[C@H](CC(C)C)NC(=O)[C@H](CCC(=O)O)NC1=O	> 52	26		
14	17.3		CC[C@H](C)[C@H](NC(C)=O)C(=O)N[C@@H](CO)C(=O)N[C@@H](Cc1ccccc1)C(=O)N[C@@H]1CSCc2ccc(cc2)-c2ccc(cc2)CSC[C@@H](C(=O)N[C@@H](CCC(=O)O)C(=O)N[C@@H](CO)C(=O)NCC(=O)N[C@@H](CO)C(N)=O)NC(=O)[C@H](C)NC(=O)[C@H](Cc2ccc(O)cc2)NC(=O)[C@H](CC(=O)O)NC(=O)[C@H](CC(C)C)NC(=O)[C@H](CC(C)C)NC(=O)[C@H](CCC(=O)O)NC1=O	> 107	> 107		
		Active	CC[C@H](C)[C@H](NC(=S)Nc1ccc(-c2c3ccc(=O)cc-3oc3cc(O)ccc23)c(C(=O)O)c1)C(=O)N[C@@H](CO)C(=O)N[C@@H](Cc1ccccc1)C(=O)N[C@@H]1CSCc2ccc(cc2)-c2ccc(cc2)CSC[C@@H](C(=O)N[C@@H](CCC(=O)O)C(=O)N[C@@H](CO)C(=O)NCC(=O)N[C@@H](CO)C(=O)O)NC(=O)[C@H](Cc2ccc(O)cc2)NC(=O)[C@H](Cc2ccc(O)cc2)NC(=O)[C@H](CC(=O)O)NC(=O)[C@H](CC(C)C)NC(=O)[C@H](CC(C)C)NC(=O)[C@H](CCC(=O)O)NC1=O				
1.5	2		CC[C@H](C)[C@H](N)C(=O)N[C@@H](CO)C(=O)N[C@@H](Cc1ccccc1)C(=O)N[C@]1(C)CCCCCC/C=C\CCC[C@@](C)(C(=O)N[C@@H](CCC(=O)O)C(=O)N[C@@H](CO)C(=O)NCC(=O)N[C@@H](CO)C(=O)O)NC(=O)[C@H](Cc2ccc(O)cc2)NC(=O)[C@H](Cc2ccc(O)cc2)NC(=O)[C@H](CC(=O)O)NC(=O)[C@H](CC(C)C)NC(=O)[C@H](CC(C)C)NC(=O)[C@H](CCC(=O)O)NC1=O (H-ISF[R8]ELLDYY[S5]ESGS-OH; staple (Z) 4-11)	> 189	> 189		

SMILES	IC50 [1] [µM]	IC50 [2] [µM]	Drug uptake [5]	CC50 at 72 h [3] [µM]	CC50 at 96 h [4] [µM]	Kd [6] [µM]	Kd [7] [µM]
CC[C@H](C)[C@H](N)C(=O)N[C@H](C(=O)N[C@@H](Cc1ccccc1)C(=O)N[C@@H](CCC(=O)O)C(=O)N[C@@H](CC(=O)O)C(=O)N[C@@H](CC(C)C)C(=O)N[C@@H](CC(C)C)C(=O)N[C@@H](CC(=O)O)C(=O)N[C@@H](Cc1ccc(O)cc1)C(=O)N[C@@H](Cc1ccc(O)cc1)C(=O)NCC(=O)N1CCC[C@H]1C(=O)O)[C@@H](C)O (H-ITFEDLLDYYGP-OH)	> 135	> 135		> 135	> 135	8.3	15
